Data reported in ChEMBL document CHEMBL1121579, “Synthesis and adrenergic blocking effects of 2-(alkylamino)-3,4-dihydroquinazolines” (1980).

Assays:
[1] = tested on: Rattus norvegicus; experiment: Decrease in mean arterial blood pressure in response to intravenous administration at 32 uM/kg of the compound.; assay type: functional, Artery
Procedure, shortened: (§1)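 Male Sprague-Dawley rats, 300–350 g, anesthetized with pentobarbital sodium 40 mg/kg ip, trachea cannulated for ventilation. Drugs dissolved in 0.9% saline and injected into a cannulated external jugular vein. Poorly soluble material was given in polyethylene glycol/ethanol/water 20:10:70. n = 3 per determination.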

[2] = tested on: Rattus norvegicus; experiment: Decrease in mean arterial blood pressure in response to intravenous administration at 64 uM/kg of the compound.; assay type: functional, Artery; procedure, shortened: as §1
[3] = tested on: Rattus norvegicus; experiment: Antagonist effect to pressor response of 0.3 ug/kg of norepinephrine intravenously in rats at the dose 32 uM/kg.; assay type: functional; procedure, shortened: as §1
[4] = tested on: Rattus norvegicus; experiment: Decrease in mean arterial blood pressure in response to intravenous administration at 2 uM/kg of the compound; assay type: functional, Artery; procedure, shortened: as §1
[5] = tested on: Rattus norvegicus; experiment: Decrease in mean arterial blood pressure in response to intravenous administration at 8 uM/kg of the compound; assay type: functional, Artery; procedure, shortened: as §1
[6] = tested on: Rattus norvegicus; experiment: Decrease in mean arterial blood pressure in response to intravenous administration at 16 uM/kg of the compound.; assay type: functional, Artery; procedure, shortened: as §1
[7] = tested on: Rattus norvegicus; experiment: Decrease in mean arterial blood pressure in response to intravenous administration at 4 uM/kg of the compound; assay type: functional, Artery; procedure, shortened: as §1
[8] = tested on: Rattus norvegicus; experiment: decrease in mean arterial blood pressure in response to intravenous administration at 16 uM/kg of the compound; assay type: functional; procedure, shortened: as §1
[9] = tested on: Rattus norvegicus; experiment: Decrease in mean arterial blood pressure in response to intravenous administration at 32 uM/kg of the compound; assay type: functional, Artery; procedure, shortened: as §1
[10] = tested on: Rattus norvegicus; experiment: Antagonist effect to pressor response of 0.3 ug/kg of norepinephrine intravenously in rats at the dose 32 uM/kg; assay type: functional; procedure, shortened: as §1
[11] = tested on: Rattus norvegicus; experiment: Decrease in mean arterial blood pressure in response to intravenous administration at 64 uM/kg of the compound; assay type: functional, Artery; procedure, shortened: as §1
[12] = tested on: Rattus norvegicus; experiment: Decrease in mean arterial blood pressure in response to intravenous administration at 16 uM/kg of the compound; assay type: functional, Artery; procedure, shortened: as §1

CNC1=Nc2ccccc2CN1
Decrease in blood pressure [1]: 25% | Decrease in blood pressure [2]: 33.3% | Block [3]: 37.8% | Decrease in blood pressure [4]: 4.67% | Decrease in blood pressure [5]: 12.7% | Decrease in blood pressure [6]: 19.7% | Decrease in blood pressure [7]: 7.7%

NC1=Nc2ccccc2CN1
Decrease in blood pressure [8]: 15% | Decrease in blood pressure [9]: 17.7% | Block [10]: 49.3% | Decrease in blood pressure [4]: 6.76% | Decrease in blood pressure [5]: 13.3% | Decrease in blood pressure [11]: 23.3% | Decrease in blood pressure [7]: 12%

CN(C)C1=Nc2ccccc2CN1
Decrease in blood pressure [12]: 7.3% | Decrease in blood pressure [9]: 12.3% | Block [10]: 10% | Decrease in blood pressure [2]: 24.7% | Decrease in blood pressure [4]: 0% | Decrease in blood pressure [5]: 5.67% | Decrease in blood pressure [7]: 0%

CCCN(CCC)C1=NCc2ccccc2N1
Decrease in blood pressure [1]: 40% | Decrease in blood pressure [4]: 3.2% | Decrease in blood pressure [5]: 11.5% | Decrease in blood pressure [6]: 30.9% | Decrease in blood pressure [7]: 7.6%

Cc1ccc(N(CC2=NCCN2)c2cccc(O)c2)cc1 [PHENTOLAMINE]
Block [10]: 66.2%
